How the values were obtained:
WNV (NY99) = experiment: Viral titer reduction assay; format: cell-based, West Nile virus; settings: A549 cells, WNV MOI 0.1, 42 h
Summary of the method: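 About 2 × 10^5 A549 cells per well are treated 24-30 h after seeding, in triplicate. Test compound, made at 2X in medium with 2% DMSO, is added, followed immediately by WNV NY99 at MOI 0.1 PFU/cell. After 42 h at 37°C, culture fluid is titred by plaque assay on confluent Vero monolayers under a 0.6% agar overlay with a neutral red second overlay. EC50 comes from nonlinear regression of the dose–response curve.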

WNV MTase [1] = biological target: T1, WNV MTase (West Nile virus, UniProt Q9Q6P4); experiment: In vitro N7 methylation inhibition assay; format: biochemical
WNV MTase [2] = biological target: T1, WNV MTase; experiment: In vitro 2'-O methylation inhibition assay; format: biochemical
Summary of the method: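 2'-O methylation is followed as conversion of m7G*pppA-RNA to m7G*pppAm-RNA. Each reaction contains 1.5 μM WNV MTase, 80 μM SAM, 0.36 μM m7G*pppA-RNA substrate and a range of test compound concentrations. Products are digested with nuclease P1, and the caps are separated by TLC and quantified by PhosphorImager. Activity is taken from m7G*pppA versus m7G*pppAm, with no-compound activity set at 100%. IC50 comes from a dose–response fit; Ki comes from Cheng-Prusoff.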

[3] = biological target: human guanine N-7 RNA MTase (hRNMTase) (Homo sapiens, UniProt O43148); experiment: Inhibition of human RNA MTase; format: biochemical
hRNMTase = hRNMTase (Homo sapiens, UniProt O43148); experiment: [3H]SAM competition binding assay
WNV MTase [4] = biological target: T1, WNV MTase; experiment: [3H]SAM competition binding assay; settings: positive control, dose response
Summary of the method: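 For G-25 filtration SAM competition, 0.6 μM WNV MTase is mixed with [methyl-3H]-SAM (about 14.1 nM final) and a 3-fold dilution series of test compound starting at 60 μM. Mixtures stand 2 h at room temperature and are spun through G-25 mini-columns. The eluted MTase-bound 3H is quantified by scintillation counting. Points are run in duplicate.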

T1 sequence (Q9Q6P4 2529-2794): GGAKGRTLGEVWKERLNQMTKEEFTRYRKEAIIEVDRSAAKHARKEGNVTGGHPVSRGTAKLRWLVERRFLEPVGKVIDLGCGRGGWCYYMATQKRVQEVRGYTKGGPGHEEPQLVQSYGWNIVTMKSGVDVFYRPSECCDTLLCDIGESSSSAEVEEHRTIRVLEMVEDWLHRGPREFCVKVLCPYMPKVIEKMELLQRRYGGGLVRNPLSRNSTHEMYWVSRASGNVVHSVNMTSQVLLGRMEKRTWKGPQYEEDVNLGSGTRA
Chain of human guanine N-7 RNA MTase (hRNMTase) (O43148 whole entry): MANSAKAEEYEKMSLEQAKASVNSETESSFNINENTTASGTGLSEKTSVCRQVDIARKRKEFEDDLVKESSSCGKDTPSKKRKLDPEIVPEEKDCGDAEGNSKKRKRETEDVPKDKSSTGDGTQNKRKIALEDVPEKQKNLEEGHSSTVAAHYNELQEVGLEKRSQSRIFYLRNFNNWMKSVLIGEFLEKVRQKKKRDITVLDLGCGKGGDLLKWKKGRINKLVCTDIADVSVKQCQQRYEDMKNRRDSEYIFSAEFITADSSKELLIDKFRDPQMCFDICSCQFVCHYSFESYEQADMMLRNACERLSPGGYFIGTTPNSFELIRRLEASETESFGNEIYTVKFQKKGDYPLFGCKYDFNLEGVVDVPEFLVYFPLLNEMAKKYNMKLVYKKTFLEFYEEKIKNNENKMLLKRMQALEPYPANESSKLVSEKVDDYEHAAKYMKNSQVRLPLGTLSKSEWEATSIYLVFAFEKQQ
Chain of hRNMTase (O43148 whole entry): as above

| SMILES | Concentration giving one logarithmic order of reduction in the WNV replication (WNV (NY99)) | Inhibition of N-7 MTase activity (in words) (WNV MTase [1]) | Hill coef. (N-7) (WNV MTase [1]; dose-response curve of N-7 MTase inhibition) | Fold lower Ki than GRL-001 (N-7 inhibition) (WNV MTase [1]; relative to GRL-001) | Hill coef. (2'-O) (WNV MTase [2]; dose-response curve of 2'-O MTase inhibition) | Fold lower Ki than GRL-001 (2'-O inhibition) (WNV MTase [2]; relative to GRL-001) | Inhibition of hRNMTase activity (in words) ([3]; even at 300 μM compound concentration) | Inhibition of [3H]SAM binding to hRNMTase (in words) (hRNMTase; 300 μM compound) | Inhibition of 3H-labeled SAM-MTase complex formation (in words) (WNV MTase [4]) | IC50 [3] | Inhibition of [3H]SAM binding to hRNMTase (in words) (hRNMTase; control, dose response) |
| --- | --- | --- | --- | --- | --- | --- | --- | --- | --- | --- | --- |
| CCOC(=O)[C@@](C)(O)[C@@H]1C[C@@H](CO[Si](c2ccccc2)(c2ccccc2)C(C)(C)C)O[C@H]1n1cc(F)c(=O)[nH]c1=O [GRL-003] | 50 μM | only moderately inhibited | 0.9 | 5 fold | 2.8 | 12 fold | did not inhibit | did not inhibit | – | – | – |
| Nc1ncnc2c1ncn2[C@@H]1O[C@H](C[C@@H](N)CC[C@H](N)C(=O)O)[C@@H](O)[C@H]1O [SIN, Sinefungin, reference compound] | – | – | – | – | – | – | – | – | very efficiently in a dose-dependent manner | ~41.2 µM | decreased the SAM binding very efficiently |

From PMC3608738 (Antiviral research, 2012)
